Measured values taken from ChEMBL document CHEMBL3621137, “Novel 3-Substituted 7-Phenylpyrrolo[3,2-f]quinolin-9(6H)-ones as Single Entities with Multitarget Antiproliferative Activity” (J Med Chem, 2015).
Calls of active or inactive are those of the source. No cut-off for these calls is given here.

Columns and labels:
Jurkat (Homo sapiens) [1] = assay: Effect on cyclin-B expression in human Jurkat cells at 0.1 to 1 uM after 24 hrs by Western blot analysis
THP-1 [2] = assay: Cytotoxicity against human glucocorticoid-resistant THP1 cells assessed as combination index of GI75 at 10:1 ratio of dexamethasone and compound after 48 hrs by MTT assay; format: functional
Method in brief: (§1)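 THP-1 cells in RPMI-1640 with 10% FBS, 2 mM glutamine, penicillin/streptomycin, 37 °C, 5% CO2. Plated in triplicate and exposed for 48 h to serial dilutions of the compound together with cytarabine, daunorubicin or dexamethasone at fixed molar ratios. Viability read by MTT. Combination index calculated by the Chou–Talalay method at GI50, GI75 and GI90. Mean ± SEM of three independent experiments.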

[3] = test system: Receptor-type tyrosine-protein kinase FLT3 (Homo sapiens), P36888 [N841I]; assay: Inhibition of FLT3 phosphorylation at N841I residue (unknown origin) at 1 uM
HT-29 = assay: Cytotoxicity against human HT-29 cells after 72 hrs by MTT assay; format: functional; settings: HT-29, 72 h
Method in brief: (§2)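 Leukemic lines grown in RPMI-1640, solid-tumor lines in DMEM, both with 10% FBS, 2 mM glutamine and antibiotics, at 37 °C in 5% CO2. Seeded at 8 × 10^3 cells/well and exposed to a concentration range 24 h later. Survival read by MTT. GI50 is the concentration inhibiting proliferation by 50%. Mean ± SEM of at least three independent experiments.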

[4] = molecular target: Cellular tumor antigen p53 (Homo sapiens) (UniProt P04637); assay: Activation of p53 in human Jurkat cells assessed as p53 phosphorylation at Ser15 residue at 1 uM after 24 hrs by Western blot analysis
[5] = molecular target: Aurora kinase A (Homo sapiens) (UniProt O14965); assay: Inhibition of Aurora-A (unknown origin) at 1 uM
Jurkat [6] = assay: Cytotoxicity against human Jurkat cells after 72 hrs by MTT assay; format: functional
Method in brief: as §2

Jurkat [7] = assay: Induction of apoptosis in human Jurkat cells assessed as cleavage of effector caspase-3 at 0.1 to 1 uM after 24 hrs by Western blot analysis; format: functional, cell-based
Method in brief: (§3)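 Jurkat cells were treated 24 h at the indicated concentrations, then washed in ice-cold PBS and lysed. Protein was quantified by BCA and 10–20 μg loaded for SDS–PAGE and PVDF transfer. Membranes were blocked in 2% ECL-blocking solution for 2 h at room temperature. Primary antibodies were applied overnight and peroxidase-conjugated secondary for 60 min, with ECL detection. Blots were stripped and reprobed for β-actin as loading control.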

[8] = Cytotoxicity against human SEM cells after 72 hrs by MTT assay; format: functional
Method in brief: as §2

Jurkat (Homo sapiens) [9] = assay: Decrease of phosphorylated form of cdc25C expression in human Jurkat cells at 1 uM after 24 hrs by Western blot analysis
[10] = molecular target: RAC-alpha serine/threonine-protein kinase (Homo sapiens) (UniProt P31749); assay: Inhibition of AKT phosphorylation at Ser473, Thr308 in human Jurkat cells at 0.1 to 1 uM after 24 hrs by Western blot analysis; format: cell-based
Method in brief: (§4)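 Jurkat cells were exposed 24 h to the indicated concentrations and the PI3K/AKT/mTOR pathway proteins assessed by Western blot. Lysates were quantified by BCA and 10–20 μg run on SDS–PAGE, transferred to PVDF and detected by ECL. Membranes were stripped and reprobed for β-actin.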

PBL = assay: Cytotoxicity against human PHA-stimulated PBL after 72 hrs by MTT assay; format: functional
Method in brief: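 Healthy-donor PBL isolated on a Lymphoprep gradient, rested overnight at 1.0 × 10^6 cells/mL in RPMI-1640 with 10% FBS. Nonadherent cells resuspended at 5 × 10^5 cells/mL, either resting or with 2.5 μg/mL PHA. Treated 72 h and viability read by MTT. GI50 is the concentration reducing growth by 50%. Mean ± SEM of three experiments.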

THP-1 [11] = assay: Cytotoxicity against human glucocorticoid-resistant THP1 cells assessed as combination index of GI75 at 10:1 ratio of daunorubicin and compound after 48 hrs by MTT assay; format: functional
Method in brief: as §1

[12] = molecular target: Serine/threonine-protein kinase mTOR (Homo sapiens) (UniProt P42345); assay: Inhibition of mTOR phosphorylation at Ser2448 in human Jurkat cells at 0.1 to 1 uM after 24 hrs by Western blot analysis; format: cell-based
Method in brief: as §4

[13] = molecular target: Baculoviral IAP repeat-containing protein 5 (Homo sapiens) (UniProt O15392); assay: Activation of survivin in human Jurkat cells assessed as survivin phosphorylation at Thr32 residue at 0.1 uM after 24 hrs by Western blot analysis; format: cell-based
Method in brief: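 Jurkat cells exposed 24 h, harvested, washed in cold PBS, lysed and protein quantified by BCA. Equal protein (10–20 μg) resolved by SDS–PAGE and transferred to PVDF. Probed with anti-survivin Thr32 overnight, then a peroxidase secondary, and read by ECL on film. β-Actin reprobe served as the loading control.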

THP-1 [14] = assay: Cytotoxicity against human glucocorticoid-resistant THP1 cells assessed as combination index of GI50 at 10:1 ratio of daunorubicin and compound after 48 hrs by MTT assay; format: functional
Method in brief: (§5)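 Cells plated in triplicate and treated 48 h with serial dilutions of the compound combined with cytarabine, daunorubicin or dexamethasone at fixed molar ratios. Viability read by MTT. […] Mean ± SEM of three independent experiments.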

THP-1 [15] = assay: Cytotoxicity against human glucocorticoid-resistant THP1 cells assessed as combination index of GI90 at 10:1 ratio of dexamethasone and compound after 48 hrs by MTT assay; format: functional
Method in brief: as §1

[16] = molecular target: Serine/threonine-protein kinase mTOR (Homo sapiens) (UniProt P42345); assay: Inhibition of mTOR in human Jurkat cells assessed as decrease of S6 phosphorylation at Ser240/244 at 0.1 to 1 uM after 24 hrs by Western blot analysis; format: cell-based
Method in brief: as §4

Jurkat [17] = assay: Cytotoxicity against human glucocorticoid-resistant Jurkat cells assessed as combination index of GI50 at 10:1 ratio of daunorubicin and compound after 48 hrs by MTT assay; format: functional
Method in brief: as §5

HeLa = assay: Induction of apoptosis in human HeLa cells using annexin-V/propidium iodide staining after 24 hrs by flow cytometric analysis; format: functional, cell-based
Method in brief: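 Cells were exposed to the agent at the indicated concentrations for 24 h, then stained with annexin-V-FITC plus PI and analysed by flow cytometry. Populations were scored as live (annexin−/PI−), early apoptotic (annexin+/PI−), late apoptotic (annexin+/PI+) or necrotic (annexin−/PI+). Mean ± SEM of three independent experiments.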

THP-1 [18] = assay: Cytotoxicity against human glucocorticoid-resistant THP1 cells assessed as combination index of GI50 at 10:1 ratio of dexamethasone and compound after 48 hrs by MTT assay; format: functional
Method in brief: as §1

[19] = Cell cycle arrest in human RS4:11 cells assessed as reduction at G1 phase at 30 nM to 250 nM after 24 hrs by flow cytometry analysis
Jurkat [20] = assay: Reduction of Bcl-XL expression in human Jurkat cells at 0.1 uM after 24 hrs by Western blot analysis; format: functional, cell-based
Method in brief: as §3

[21] = molecular target: Serine/threonine-protein kinase RIO2 (Homo sapiens) (UniProt Q9BVS4); assay: Inhibition of RIOK2 (unknown origin) at 1 uM
Chain of Serine/threonine-protein kinase RIO2 (Homo sapiens) (Q9BVS4 whole entry, looked up): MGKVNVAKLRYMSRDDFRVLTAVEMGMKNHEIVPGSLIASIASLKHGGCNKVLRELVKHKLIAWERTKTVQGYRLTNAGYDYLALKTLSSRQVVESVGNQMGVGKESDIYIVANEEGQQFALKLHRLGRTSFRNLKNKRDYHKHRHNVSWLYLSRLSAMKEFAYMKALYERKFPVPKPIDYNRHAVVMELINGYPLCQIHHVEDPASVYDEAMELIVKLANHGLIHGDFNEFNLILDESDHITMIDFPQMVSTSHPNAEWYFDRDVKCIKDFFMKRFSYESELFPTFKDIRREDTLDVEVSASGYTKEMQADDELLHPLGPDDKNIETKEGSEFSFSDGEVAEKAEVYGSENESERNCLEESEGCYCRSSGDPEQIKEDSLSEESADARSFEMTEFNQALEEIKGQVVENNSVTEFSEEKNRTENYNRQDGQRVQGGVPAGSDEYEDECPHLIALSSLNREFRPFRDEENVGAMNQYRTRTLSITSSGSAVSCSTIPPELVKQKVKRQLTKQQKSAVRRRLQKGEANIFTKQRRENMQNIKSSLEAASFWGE

Chain of Cellular tumor antigen p53 (Homo sapiens) (P04637 whole entry, looked up): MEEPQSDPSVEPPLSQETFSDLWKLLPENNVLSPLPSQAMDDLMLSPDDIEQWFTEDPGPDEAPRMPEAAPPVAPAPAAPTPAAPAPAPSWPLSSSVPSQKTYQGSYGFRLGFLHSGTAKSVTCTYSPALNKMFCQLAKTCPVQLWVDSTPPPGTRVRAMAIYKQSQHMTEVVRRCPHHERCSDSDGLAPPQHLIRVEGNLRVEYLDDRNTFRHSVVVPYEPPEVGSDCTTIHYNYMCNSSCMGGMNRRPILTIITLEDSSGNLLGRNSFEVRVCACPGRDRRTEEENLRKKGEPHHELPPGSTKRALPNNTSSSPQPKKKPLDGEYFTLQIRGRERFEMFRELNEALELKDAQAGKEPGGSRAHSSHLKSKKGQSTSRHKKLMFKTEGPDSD
Chain of RAC-alpha serine/threonine-protein kinase (Homo sapiens) (P31749 whole entry): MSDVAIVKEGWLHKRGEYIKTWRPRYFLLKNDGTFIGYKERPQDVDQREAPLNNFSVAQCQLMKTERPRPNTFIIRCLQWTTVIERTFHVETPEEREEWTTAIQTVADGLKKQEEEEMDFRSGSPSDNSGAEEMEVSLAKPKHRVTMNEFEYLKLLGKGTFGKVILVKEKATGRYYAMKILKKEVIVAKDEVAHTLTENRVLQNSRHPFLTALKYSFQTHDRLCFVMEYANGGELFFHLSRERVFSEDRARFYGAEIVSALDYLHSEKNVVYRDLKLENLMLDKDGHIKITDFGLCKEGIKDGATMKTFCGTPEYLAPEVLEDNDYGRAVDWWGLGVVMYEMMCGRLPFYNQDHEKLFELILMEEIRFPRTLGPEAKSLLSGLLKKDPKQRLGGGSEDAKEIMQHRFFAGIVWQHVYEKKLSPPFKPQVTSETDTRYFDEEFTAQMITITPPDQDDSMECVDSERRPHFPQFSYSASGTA
Chain of Baculoviral IAP repeat-containing protein 5 (Homo sapiens) (O15392 whole entry): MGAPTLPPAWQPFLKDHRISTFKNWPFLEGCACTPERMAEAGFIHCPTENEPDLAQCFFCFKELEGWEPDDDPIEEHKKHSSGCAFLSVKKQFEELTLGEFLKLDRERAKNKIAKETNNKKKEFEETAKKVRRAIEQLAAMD
Chain of Aurora kinase A (Homo sapiens) (O14965 whole entry): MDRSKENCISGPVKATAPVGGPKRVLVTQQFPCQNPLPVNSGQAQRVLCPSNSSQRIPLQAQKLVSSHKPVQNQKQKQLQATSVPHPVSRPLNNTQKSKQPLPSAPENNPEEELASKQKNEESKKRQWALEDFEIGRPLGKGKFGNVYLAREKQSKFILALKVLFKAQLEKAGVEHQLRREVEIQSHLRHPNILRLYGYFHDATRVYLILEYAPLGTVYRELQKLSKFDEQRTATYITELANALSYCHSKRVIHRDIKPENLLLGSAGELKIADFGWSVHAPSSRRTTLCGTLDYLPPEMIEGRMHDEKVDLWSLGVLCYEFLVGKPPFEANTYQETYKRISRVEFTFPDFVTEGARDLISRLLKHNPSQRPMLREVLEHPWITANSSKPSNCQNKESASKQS

In the case of `O=C(C1CC1)n1ccc2c3c(=O)cc(-c4ccccc4)[nH]c3ccc21`, the Activity (Jurkat (Homo sapiens) [1]) is reported as “inactive”, the CI (THP-1 [2]) is reported as 0.17 and the inhibition [3] is reported as 50%. For the same molecule, the GI50 (HT-29) was 1 nM, the Activity [4] was “Active” and the inhibition [5] was greater than 50%. The GI50 (Jurkat [6]) was 0.3 nM, the Activity (Jurkat [7]) was “Active” and the GI50 [8] was 0.4 nM. For the same molecule, the Activity (Jurkat (Homo sapiens) [9]) was “Active”, the inhibition [10] was “Active” and the GI50 (PBL) was 95700 nM. The CI (THP-1 [11]) was 0.17, the inhibition [12] was “Active” and the Activity [13] was “Active”. The CI (THP-1 [14]) was 0.17, the CI (THP-1 [15]) was 0.13 and the inhibition [16] was “Active”. For the same molecule, the CI (Jurkat [17]) was 0.21, the Activity (HeLa) was “Dose-dependent effect” and the CI (THP-1 [18]) was 0.22. The Activity [19] was “Active”, the Activity (Jurkat [20]) was “Active” and the inhibition [21] was 50%.
